# Assay results: ChEMBL document CHEMBL1154978, “Sesquiterpenes from Maytenus jelskii as potential cancer chemopreventive agents” (J Nat Prod, 2010)
# Calls of active or inactive are those of the source. No cut-off for these calls is given here.
# Legend:
# Raji [1] = experiment: Inhibition of TPA-induced EBV early antigen activation in human Raji cells at 10 molar ratio after 48 hrs relative to TPA by indirect immunofluorescence technique; format: cell-based; set-up: scale not given: the % may be the effect or the level left; conditions: human gammaherpesvirus 4
# Raji [2] = experiment: Inhibition of TPA-induced EBV early antigen activation in human Raji cells at 1000 molar ratio after 48 hrs relative to TPA by indirect immunofluorescence technique; format: cell-based; set-up: scale not given: the % may be the effect or the level left; conditions: human gammaherpesvirus 4
# Raji [3] = experiment: Cytotoxicity against human Raji cells carrying EBV genome by trypan blue staining method; format: cell-based; set-up: concentration or dose not given beside the values
# Outline: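 Raji cells grown in RPMI-1640 with 10% FBS and exposed for 48 h at 37 °C to n-butyric acid (4 mmol), TPA (32 pmol) and test compound in DMSO. Viability of treated cells was read by Trypan Blue staining.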
# Raji [4] = experiment: Inhibition of TPA-induced EBV early antigen activation in human Raji cells at 500 molar ratio after 48 hrs relative to TPA by indirect immunofluorescence technique; format: cell-based; set-up: scale not given: the % may be the effect or the level left; conditions: human gammaherpesvirus 4
# Raji [5] = experiment: Inhibition of TPA-induced EBV early antigen activation in human Raji cells at 100 molar ratio after 48 hrs relative to TPA by indirect immunofluorescence technique; format: cell-based; set-up: scale not given: the % may be the effect or the level left; conditions: human gammaherpesvirus 4
# Mus musculus [6] = experiment: Inhibition of DMBA-induced/TPA-promoted carcinogenesis in ICR mouse assessed as reduction in number of skin papillomas per mouse at 85 nmol administered 1 hr before TPA treatment measured after 20 weeks; format: functional, organism-based
# Outline: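 Female SPF ICR mice, 6 weeks old, 15 per group, with shaved backs. Initiation was a single topical dose of DMBA (100 µg, 390 nmol) in 0.1 mL acetone. From one week later, TPA (1 µg, 1.7 nmol) in acetone was applied twice weekly. Compound (85 nmol in 0.1 mL acetone) was applied topically 1 h before each TPA dose. Papillomas per mouse were recorded weekly for 20 weeks.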
# Mus musculus [7] = experiment: Inhibition of DMBA-induced/TPA-promoted carcinogenesis in ICR mouse assessed as reduction of papilloma-bearing mice at 85 nmol administered 1 hr before TPA treatment measured after 10 weeks
# Mus musculus [8] = experiment: Inhibition of DMBA-induced/TPA-promoted carcinogenesis in ICR mouse assessed as reduction of papilloma-bearing mice at 85 nmol administered 1 hr before TPA treatment measured after 15 weeks
# Mus musculus [9] = experiment: Inhibition of DMBA-induced/TPA-promoted carcinogenesis in ICR mouse assessed as reduction of papilloma-bearing mice at 85 nmol administered 1 hr before TPA treatment measured after 20 weeks
SMILES,Activity (Raji [1]) [%],Activity (Raji [2]) [%],Activity (Raji [3]) [%],Activity (Raji [4]) [%],Activity (Raji [5]) [%],Activity (Mus musculus [6]),Papilloma-bearing mice % (Mus musculus [7]) [%],Papilloma-bearing mice % (Mus musculus [8]) [%],Papilloma-bearing mice % (Mus musculus [9]) [%]
CC(=O)O[C@H]1[C@H](OC(=O)c2ccccc2)[C@@]2(C)[C@@H](OC(=O)/C=C/c3ccccc3)C[C@@H]3[C@@H](O)[C@]2(OC3(C)C)[C@@](C)(O)[C@H]1OC(C)=O,100,10.1,60,51.3,85.2,,,,
CC(=O)O[C@H]1[C@H](OC(=O)c2ccccc2)[C@@]2(C)[C@@H](OC(=O)/C=C/c3ccccc3)C[C@@H]3[C@@H](O)[C@]2(OC3(C)C)[C@@](C)(O)[C@H]1O,100,5.3,60,35.2,85.2,,,,
CC(=O)O[C@H]1[C@H](OC(=O)c2ccccc2)[C@@]2(C)[C@@H](OC(=O)c3ccccc3)C[C@@H]3[C@@H](OC(C)=O)[C@]2(OC3(C)C)[C@@](C)(O)[C@H]1OC(=O)c1cccnc1,100,7.5,60,36.6,87.6,,,,
CC(=O)O[C@H]1[C@H](OC(=O)c2ccccc2)[C@@]2(C)[C@@H](OC(=O)/C=C/c3ccccc3)C[C@@H]3C[C@]2(OC3(C)C)[C@@](C)(O)[C@H]1O,100,10.9,60,52,86.2,,,,
CC(=O)O[C@H]1[C@H](OC(=O)c2ccccc2)[C@@]2(C)[C@@H](OC(=O)c3ccccc3)C[C@@H]3[C@@H](OC(=O)c4ccccc4)[C@]2(OC3(C)C)[C@@](C)(O)[C@H]1O,100,13.7,60,54.2,87.1,,,,
CC(=O)O[C@H]1[C@H](OC(=O)c2ccccc2)[C@@]2(C)[C@@H](OC(=O)/C=C/c3ccccc3)C[C@@H]3[C@@H](OC(C)=O)[C@]2(OC3(C)C)[C@@](C)(O)[C@H]1O,100,9.3,60,50.1,84.3,,,,
"CC(=O)O[C@H]1[C@H](OC(=O)c2ccccc2)[C@@]2(C)[C@@H](OC(=O)c3ccccc3)C[C@@H]3[C@@H](OC(C)=O)[C@]2(OC3(C)C)[C@@](C)(O)[C@H]1O [2BETA,3BETA,4BETA,TRIHYDROXYCELARBICO]",98.6,0,60,33.2,77.5,Active,20,53.3,90
CC1=C(/C=C/C(C)=C/C=C/C(C)=C/C=C/C=C(C)/C=C/C=C(C)/C=C/C2=C(C)CCCC2(C)C)C(C)(C)CCC1 [BETA CAROTENE],100,8.6,70,33.3,,,,,
CC(=O)O[C@H]1[C@H](OC(=O)c2ccccc2)[C@@]2(C)[C@@H](OC(=O)/C=C/c3ccccc3)C[C@@H]3C[C@]2(OC3(C)C)[C@@](C)(O)[C@H]1OC(C)=O,100,11.8,60,53.2,86.3,,,,
CC(=O)O[C@H]1[C@H](OC(=O)c2ccccc2)[C@@]2(C)[C@@H](OC(=O)/C=C/c3ccccc3)C[C@@H]3[C@@H](OC(C)=O)[C@]2(OC3(C)C)[C@@](C)(O)[C@H]1OC(C)=O,100,8.9,60,39.6,87.4,,,,
